Results from ChEMBL document CHEMBL1138683 (J Med Chem, 2004).

Legend:
Rattus norvegicus [1] = experiment: Anticonvulsant activity administered orally to rat for protective index of subcutaneous metrazol test; assay type: functional
Mus musculus [2] = experiment: Anticonvulsant activity administered intra peritoneally to mouse for protective index of subcutaneous metrazol test; assay type: functional
[3] = Anti convulsant activity administered intra peritoneally to mouse for toxicity at 4 hr with dose of 30 mg/kg; 0/2= No of animals exhibiting toxicity /No of animals tested; assay type: organism-based; parameters: dose 30 mg/kg; conditions: in vivo, ip
[4] = Anti convulsant activity administered intra peritoneally to mouse for toxicity at 4 hr with dose of 100 mg/kg; 0/4= No of animals exhibiting toxicity /No of animals tested; assay type: organism-based; parameters: dose 100 mg/kg; conditions: in vivo, ip
[5] = Anti convulsant activity administered intra peritoneally to mouse for toxicity at 4 hr with dose of 300 mg/kg; 1/2= No of animals exhibiting toxicity /No of animals tested; assay type: organism-based; parameters: dose 300 mg/kg; conditions: in vivo, ip
[6] = Anti convulsant activity administered intra peritoneally to mouse for toxicity at 0.5 hr with dose of 30 mg/kg; 0/4= No of animals exhibiting toxicity /No of animals tested; assay type: organism-based; parameters: dose 30 mg/kg; conditions: in vivo, ip
[7] = Anti convulsant activity administered intra peritoneally to mouse for toxicity at 0.5 hr with dose of 100 mg/kg; 0/8= No of animals exhibiting toxicity /No of animals tested; assay type: organism-based; parameters: dose 100 mg/kg; conditions: in vivo, ip
[8] = Anti convulsant activity administered intra peritoneally to mouse for toxicity at 0.5 hr with dose of 300 mg/kg; 4/4= No of animals exhibiting toxicity /No of animals tested; assay type: organism-based; parameters: dose 300 mg/kg; conditions: in vivo, ip
Mus musculus [9] = experiment: Anti convulsant activity administered intra peritoneally to mouse at maximal electroshock test at 4 hr after the drug administered with dose of 30 mg/kg; 0/1= No of animals protected /No of animals tested; assay type: functional
Mus musculus [10] = experiment: Anti convulsant activity administered intra peritoneally to mouse at maximal electroshock test at 4 hr after the drug administered with dose of 100 mg/kg; 0/3= No of animals protected /No of animals tested; assay type: functional
Mus musculus [11] = experiment: Anti convulsant activity administered intra peritoneally to mouse at maximal electroshock test at 4 hr after the drug administered with dose of 300 mg/kg; 0/1= No of animals protected /No of animals tested; assay type: functional
Mus musculus [12] = experiment: Anti convulsant activity administered intra peritoneally to mouse at maximal electroshock test at 0.5 h after the drug administered with dose of 30 mg/kg; 0/1= No of animals protected /No of animals tested; assay type: functional
Mus musculus [13] = experiment: Anti convulsant activity administered intra peritoneally to mouse for subcutaneous metrazol test at 4 hr after the drug administered with dose of 30 mg/kg; 0/1= No of animals protected /No of animals tested; assay type: functional; conditions: route intraperitoneal
Mus musculus [14] = experiment: Anti convulsant activity administered intra peritoneally to mouse at maximal electroshock test at 0.5 hr after the drug administered with dose of 100 mg/kg; 0/3= No of animals protected /No of animals tested; assay type: functional
Mus musculus [15] = experiment: Anti convulsant activity administered intra peritoneally to mouse at maximal electroshock test at 0.5 hr after the drug administered with dose of 300 mg/kg; 1/1= No of animals protected /No of animals tested; assay type: functional
Mus musculus [16] = experiment: Anti convulsant activity administered intra peritoneally to mouse for subcutaneous metrazol test at 4 hr after the drug administered with dose of 100 mg/kg; 0/1= No of animals protected /No of animals tested; assay type: functional
Rattus norvegicus [17] = experiment: Anticonvulsant activity after oral administration of 30 mg/kg dose after 15 min in rats; + means 25% of the animals protected; assay type: functional, organism-based; parameters: dose 30 mg/kg
How it was run: (§1)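 Oral dosing of rats at a single dose, compound dissolved or suspended in 0.5% methylcellulose. Protection in the MES or scMet test checked 15 min, 30 min, 1 h, 2 h and 4 h after dosing. Scored as 25/50/75/100% of animals protected (+ to ++++), – for none.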

Mus musculus [18] = experiment: Anti convulsant activity administered intra peritoneally to mouse for subcutaneous metrazol test at 4 hr with dose of 300 mg/kg; 0/1= No of animals protected /No of animals tested; assay type: functional
Mus musculus [19] = experiment: Anti convulsant activity administered intra peritoneally to mouse for subcutaneous metrazol test at 0.5 hr with dose of 30 mg/kg; 0/1= No of animals protected /No of animals tested; assay type: functional
Mus musculus [20] = experiment: Anti convulsant activity administered intra peritoneally to mouse for subcutaneous metrazol test at 0.5 hr with dose of 100 mg/kg; 0/1= No of animals protected /No of animals tested; assay type: functional
Mus musculus [21] = experiment: Anti convulsant activity administered intra peritoneally to mouse for subcutaneous metrazol test at 0.5 hr with dose of 300 mg/kg; 1/1= No of animals protected /No of animals tested; assay type: functional
Rattus norvegicus [22] = experiment: Anticonvulsant activity after oral administration of 30 mg/kg dose after 4 hr in rats; +means 25% of animals protected; assay type: functional, organism-based; parameters: dose 30 mg/kg; how it was run: as §1
[23] = Anti convulsant activity administered intra peritoneally to mouse for toxicity at 4 hr with dose of 100 mg/kg; 1/4= No of animals exhibiting toxicity /No of animals tested; assay type: organism-based; parameters: dose 100 mg/kg; conditions: in vivo, ip
[24] = Anti convulsant activity administered intra peritoneally to mouse for toxicity at 4 hr with dose of 300 mg/kg; 0/2= No of animals exhibiting toxicity /No of animals tested; assay type: organism-based; parameters: dose 300 mg/kg; conditions: in vivo, ip
[25] = Anti convulsant activity administered intra peritoneally to mouse for toxicity at 0.5 hr with dose of 100 mg/kg; 1/8= No of animals exhibiting toxicity /No of animals tested; assay type: organism-based; parameters: dose 100 mg/kg; conditions: in vivo, ip
[26] = Anti convulsant activity administered intra peritoneally to mouse for toxicity at 0.5 hr with dose of 300 mg/kg; 2/4= No of animals exhibiting toxicity /No of animals tested; assay type: organism-based; parameters: dose 300 mg/kg; conditions: in vivo, ip
Mus musculus [27] = experiment: Anti convulsant activity administered intra peritoneally to mouse at maximal electroshock test at 0.5 h after the drug administered with dose of 300 mg/kg; 0/1= No of animals protected /No of animals tested; assay type: functional
Rattus norvegicus [28] = experiment: Anticonvulsant activity after oral administration of 100 mg/kg dose after 1 hr in rats; + means 25% of the animals protected; assay type: functional, organism-based; parameters: dose 100 mg/kg; how it was run: as §1
Mus musculus [29] = experiment: Anti convulsant activity administered intra peritoneally to mouse for subcutaneous metrazol test at 0.5 h with dose of 300 mg/kg; 0/1= No of animals protected /No of animals tested; assay type: functional
Rattus norvegicus [30] = experiment: Anticonvulsant activity after oral administration of 100 mg/kg dose after 30 min in rats; +means 25% of animal protected; assay type: functional, organism-based; parameters: dose 100 mg/kg; how it was run: as §1
Rattus norvegicus [31] = experiment: Anticonvulsant activity after oral administration of 50 mg/kg dose after 30 min in rats; ++ means 50% of animals protected; assay type: functional, organism-based; parameters: dose 50 mg/kg
How it was run: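 Rats dosed orally with compound dissolved or suspended in 0.5% methylcellulose (0.04 mL per 10 g body weight). Anticonvulsant protection (MES or scMet) and toxicity scored at 15 min, 30 min, 1 h, 2 h and 4 h after dosing. Graded in steps of 25% of animals protected or showing toxicity.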

## CC1(C)C(C(N)=O)C1(C)C
Rattus norvegicus [1]
  Activity: 7.3
Mus musculus [2]
  Activity: 1.7

## CC1(C)C(C(=O)NCCF)C1(C)C
[3]
  Toxicity: 0
[4]
  Toxicity: 0
[5]
  Toxicity: 1
[6]
  Toxicity: 0
[7]
  Toxicity: 0
[8]
  Toxicity: 4
Mus musculus [9]
  Activity: 0
Mus musculus [10]
  Activity: 0
Mus musculus [11]
  Activity: 0
Mus musculus [12]
  Activity: 0
Mus musculus [13]
  Activity: 0
Mus musculus [14]
  Activity: 0
Mus musculus [15]
  Activity: 1
Mus musculus [16]
  Activity: 0
Rattus norvegicus [17]
  Activity: 25% of animals protected
Mus musculus [18]
  Activity: 1
Mus musculus [19]
  Activity: 0
Mus musculus [20]
  Activity: 0
Mus musculus [21]
  Activity: 1
Rattus norvegicus [22]
  Activity: 25% of animals protected

## CN(CCO)C(=O)C1C(C)(C)C1(C)C
[23]
  Toxicity: 1
[24]
  Toxicity: 0
[3]
  Toxicity: 0
[6]
  Toxicity: 0
[25]
  Toxicity: 1
[26]
  Toxicity: 2
Mus musculus [9]
  Activity: 0
Mus musculus [10]
  Activity: 0
Mus musculus [11]
  Activity: 0
Mus musculus [12]
  Activity: 0
Mus musculus [13]
  Activity: 0
Mus musculus [14]
  Activity: 0
Mus musculus [27]
  Activity: 0
Mus musculus [16]
  Activity: 0
Rattus norvegicus [28]
  Activity: 25% of the animals protected
Mus musculus [18]
  Activity: 0
Mus musculus [19]
  Activity: 0
Mus musculus [20]
  Activity: 0
Mus musculus [29]
  Activity: 0

## CN(C)C(=O)C1C(C)(C)C1(C)C
[3]
  Toxicity: 0
[4]
  Toxicity: 0
[5]
  Toxicity: 1
[6]
  Toxicity: 0
[7]
  Toxicity: 0
[8]
  Toxicity: 4
Mus musculus [9]
  Activity: 0
Mus musculus [10]
  Activity: 0
Mus musculus [11]
  Activity: 0
Mus musculus [12]
  Activity: 0
Mus musculus [13]
  Activity: 0
Mus musculus [14]
  Activity: 0
Mus musculus [15]
  Activity: 1
Mus musculus [16]
  Activity: 0
Rattus norvegicus [30]
  Activity: 25% of animal protected
Rattus norvegicus [31]
  Activity: 25% of animal protected
Mus musculus [18]
  Activity: 0
Mus musculus [19]
  Activity: 0
Mus musculus [20]
  Activity: 0
Mus musculus [29]
  Activity: 0
